Data reported in ChEMBL document CHEMBL1124127, “Central dopaminergic and 5-hydroxytryptaminergic effects of C3-methylated derivatives of 8-hydroxy-2-(di-n-propylamino)tetralin” (J Med Chem, 1988).

Legend:
[1] = tested on: Rattus norvegicus; assay: Effect on in vivo accumulation of […] was measured in rat corpus striatum at 59(Micromol/kg) dose; format: functional
Method in brief: (§1)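 Rats not pretreated with reserpine received test drug (hydrochloride or hydrobromide salt) sc in the neck region 60 min before death. NSD 1015 decarboxylase inhibitor (100 mg/kg, i.e., 573 μmol/kg, ip) was given 30 min before decapitation. Brain was dissected on ice. Tissue was homogenized in 0.1 M perchloric acid with α-methyl-DOPA internal standard. Analytes were quantified by ion-pair reversed-phase HPLC-electrochemical detection. Values are means ± SEM, n = 3-7 per treated group.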

[2] = tested on: Rattus norvegicus; assay: Effect on in vivo accumulation of dopamine(DA) was measured in rat limbic system at 59(Micromol/kg) dose; format: functional
Method in brief: (§2)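 Non-reserpinized rats got the test drug sc in the neck (5 mL/kg) 60 min before death, and NSD 1015 (573 µmol/kg ip) 30 min before death. After decapitation, the limbic system was dissected on ice, frozen and homogenized in 0.1 M perchloric acid with α-methyl-DOPA internal standard. DA was measured by ion-pair reversed-phase HPLC with electrochemical detection. Data are mean ± SEM (controls n=17-19, treated 3-7), analysed by ANOVA/Dunnett.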

[3] = tested on: Rattus norvegicus; assay: Effect on in vivo accumulation of DOPA was measured in rat limbic system at 59(Micromol/kg) dose; format: functional; method in brief: as §1
[4] = tested on: Rattus norvegicus; assay: Effect on in vivo accumulation of 5-HTP was measured in rat corpus striatum at 59(umol/kg) dose; format: functional; method in brief: as §1
[5] = tested on: Rattus norvegicus; assay: Effect on in vivo accumulation of 5-HTP was measured in rat limbic system at 59(Micromol/kg) dose; format: functional; method in brief: as §1
[6] = tested on: Rattus norvegicus; assay: Effect on in vivo accumulation of DOPA was measured in rat corpus striatum at 59(Micromol/kg) dose; format: functional; method in brief: as §1
[7] = target: T1, 5-hydroxytryptamine receptor 1A (Rattus norvegicus, UniProt P19327); assay: In vitro Inhibitory activity tested at 5-hydroxytryptamine 1A receptor binding site in rat
T1 sequence (P19327 whole entry): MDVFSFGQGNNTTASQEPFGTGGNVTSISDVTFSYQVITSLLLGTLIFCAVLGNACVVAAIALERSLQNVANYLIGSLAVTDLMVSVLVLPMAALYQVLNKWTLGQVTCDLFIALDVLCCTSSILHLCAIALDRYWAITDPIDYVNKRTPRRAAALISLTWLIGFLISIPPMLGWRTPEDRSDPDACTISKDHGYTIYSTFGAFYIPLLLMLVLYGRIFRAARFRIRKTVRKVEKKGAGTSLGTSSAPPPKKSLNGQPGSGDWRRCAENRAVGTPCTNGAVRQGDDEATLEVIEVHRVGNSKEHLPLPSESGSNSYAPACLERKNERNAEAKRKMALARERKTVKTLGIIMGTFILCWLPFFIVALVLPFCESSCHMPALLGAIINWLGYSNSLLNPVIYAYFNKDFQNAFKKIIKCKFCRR
Method in brief: (§3)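 Competition binding used rat brain membranes washed in 50 mM Tris-HCl pH 7.4, preincubated 10 min at 37 °C to remove 5-HT, and used at 10 mg wet tissue/mL. Assay: 1 nM [3H]-8-OH-DPAT, 3 mM CaCl2, 100 µM pargyline, 15 min at 37 °C, then filtration on PEI-treated filters. Nonspecific binding was set with 10 µM 5-HT. IC50 came from four-parameter logistic regression, mean ± SEM of N experiments.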

[8] = tested on: Rattus norvegicus; assay: Effect on in vivo accumulation of dopamine(DA) was measured in rat limbic system at 48(Micromol/kg) dose; format: functional; method in brief: as §2
[9] = tested on: Rattus norvegicus; assay: Effect on in vivo accumulation of DOPA was measured in rat limbic system at 48(Micromol/kg) dose; format: functional; method in brief: as §1
[10] = tested on: Rattus norvegicus; assay: Effect on in vivo accumulation of […] was measured in rat corpus striatum at 48(Micromol/kg) dose; format: functional; method in brief: as §1
[11] = tested on: Rattus norvegicus; assay: Effect on in vivo accumulation of 5-HTP was measured in rat corpus striatum at 48(umol/kg) dose; format: functional; method in brief: as §1
[12] = tested on: Rattus norvegicus; assay: Effect on in vivo accumulation of 5-HTP was measured in rat limbic system at 48(Micromol/kg) dose; format: functional; method in brief: as §1
[13] = tested on: Rattus norvegicus; assay: Effect on in vivo accumulation of DOPA was measured in rat corpus striatum at 48(Micromol/kg) dose; format: functional; method in brief: as §1
[14] = target: T1, 5-hydroxytryptamine receptor 1A; assay: Inhibitory activity tested in vitro at 5-hydroxytryptamine 1A receptor binding site in rat; method in brief: as §3
[15] = tested on: Rattus norvegicus; assay: Effect on in vivo accumulation of […] was measured in rat corpus striatum at 66(Micromol/kg) dose; format: functional; method in brief: as §1
[16] = tested on: Rattus norvegicus; assay: Effect on in vivo accumulation of dopamine(DA) was measured in rat limbic system at 66(Micromol/kg) dose; format: functional; method in brief: as §2
[17] = tested on: Rattus norvegicus; assay: Effect on in vivo accumulation of DOPA was measured in rat limbic system at 66(Micromol/kg) dose; format: functional; method in brief: as §1
[18] = tested on: Rattus norvegicus; assay: Effect on in vivo accumulation of 5-HTP was measured in rat corpus striatum at 66(umol/kg) dose; format: functional; method in brief: as §1
[19] = tested on: Rattus norvegicus; assay: Effect on in vivo accumulation of 5-HTP was measured in rat limbic system at 66(Micromol/kg) dose; format: functional; method in brief: as §1
[20] = tested on: Rattus norvegicus; assay: Effect on in vivo accumulation of DOPA was measured in rat corpus striatum at 66(Micromol/kg) dose; format: functional; method in brief: as §1
[21] = tested on: Rattus norvegicus; assay: Effect on in vivo accumulation of dopamine(DA) was measured in rat limbic system at 50(Micromol/kg) dose; format: functional; method in brief: as §2
[22] = tested on: Rattus norvegicus; assay: Effect on in vivo accumulation of DOPA was measured in rat limbic system at 50(Micromol/kg) dose; format: functional; method in brief: as §1
[23] = tested on: Rattus norvegicus; assay: Effect on in vivo accumulation of […] was measured in rat corpus striatum at 50(Micromol/kg) dose; format: functional; method in brief: as §1
[24] = tested on: Rattus norvegicus; assay: Effect on in vivo accumulation of 5-HTP was measured in rat corpus striatum at 50(umol/kg) dose; format: functional; method in brief: as §1
[25] = tested on: Rattus norvegicus; assay: Effect on in vivo accumulation of 5-HTP was measured in rat limbic system at 50(Micromol/kg) dose; format: functional; method in brief: as §1
[26] = tested on: Rattus norvegicus; assay: Effect on in vivo accumulation of DOPA was measured in rat corpus striatum at 50(Micromol/kg) dose; format: functional; method in brief: as §1

Question: `CCCN[C@H]1Cc2c(O)cccc2C[C@@H]1C` (racemic) was tested. Which Activity [1] did it give?
Answer: The Activity was 5877 ng/g.

Question: What about the Activity [2] of the same compound?
Answer: The Activity was 1215 ng/g.

Question: What about the Activity [3] of the same compound?
Answer: The Activity was 400 ng/g.

Question: What about the Activity [4] of the same compound?
Answer: The Activity was 101 ng/g.

Question: What about the Activity [5] of the same compound?
Answer: Its Activity is 155 ng/g.

Question: What about the Activity [6] of the same compound?
Answer: The Activity was 1047 ng/g.

Question: With `CCCN(CCC)[C@H]1Cc2c(O)cccc2C[C@H]1C` (racemic) as the compound, how does the IC50 [7] read?
Answer: Its IC50 is 774 nM.

Question: How did the Activity [8] turn out when `CCCN(CCC)[C@H]1Cc2c(O)cccc2CC1(C)C` (racemic) was run?
Answer: The Activity was 1125 ng/g.

Question: And the Activity [9]?
Answer: Its Activity is 362 ng/g.

Question: What about the Activity [10] of the same compound?
Answer: Its Activity is 5417 ng/g.

Question: What about the Activity [11] of the same compound?
Answer: The Activity was 90 ng/g.

Question: What about the Activity [12] of the same compound?
Answer: The Activity was 158 ng/g.

Question: What about the Activity [13] of the same compound?
Answer: Its Activity is 982 ng/g.

Question: `CCCN(CCC)[C@H]1Cc2c(O)cccc2C[C@@H]1C` (stereo in doubt; (-)) was tested. Which IC50 [14] did it give?
Answer: The IC50 was 1680 nM.

Question: Which results are given for `CCCN(CCC)[C@H]1Cc2c(cccc2OC)C[C@H]1C` (racemic)?
Answer: Activity [8]: 1342 ng/g; Activity [9]: 414 ng/g; Activity [10]: 6465 ng/g; Activity [11]: 88.8 ng/g; Activity [12]: 141 ng/g; Activity [13]: 1078 ng/g

Question: For `COc1cccc2c1C[C@H](N)[C@@H](C)C2` (racemic), which Activity [15] is on record?
Answer: Its Activity is <6863 ng/g.

Question: What about the Activity [16] of the same compound?
Answer: Its Activity is 1243 ng/g.

Question: What about the Activity [17] of the same compound?
Answer: Its Activity is 356 ng/g.

Question: What about the Activity [18] of the same compound?
Answer: Its Activity is 90.2 ng/g.

Question: And the Activity [19]?
Answer: Its Activity is <106 ng/g.

Question: What about the Activity [20] of the same compound?
Answer: The Activity was <823 ng/g.

Question: With `CCCN[C@H]1Cc2c(O)cccc2C[C@@H]1C` (stereo in doubt; (+)-9) as the compound, how does the Activity [1] read?
Answer: The Activity was 4249 ng/g.

Question: And the Activity [2]?
Answer: Its Activity is 1030 ng/g.

Question: And the Activity [3]?
Answer: Its Activity is 426 ng/g.

Question: And the Activity [4]?
Answer: Its Activity is <67.4 ng/g.

Question: What about the Activity [5] of the same compound?
Answer: Its Activity is 125 ng/g.

Question: And the Activity [6]?
Answer: Its Activity is 957 ng/g.

Question: How did the IC50 [7] turn out when `CCCN(CCC)[C@H]1Cc2c(O)cccc2C[C@@H]1C` (racemic; form 2) was run?
Answer: The IC50 was 129 nM.

Question: What about the Activity [21] of the same compound?
Answer: The Activity was <775 ng/g.

Question: What about the Activity [22] of the same compound?
Answer: Its Activity is 348 ng/g.

Question: What about the Activity [23] of the same compound?
Answer: Its Activity is <3871 ng/g.

Question: And the Activity [24]?
Answer: Its Activity is <27.1 ng/g.

Question: And the Activity [25]?
Answer: Its Activity is <79.3 ng/g.

Question: What about the Activity [26] of the same compound?
Answer: Its Activity is 792 ng/g.

Question: `CCCN(CCC)[C@H]1Cc2c(O)cccc2C[C@@H]1C` (stereo in doubt; (+)) was tested. Which IC50 [14] did it give?
Answer: Its IC50 is 60.5 nM.

Question: Which IC50 [14] does the source give for `CCCN(CCC)[C@H]1Cc2c(O)cccc2C[C@H]1C` (stereo in doubt; (+)-15) here?
Answer: The IC50 was 2420 nM.

Question: What about the Activity [21] of the same compound?
Answer: The Activity was <609 ng/g.

Question: What about the Activity [22] of the same compound?
Answer: The Activity was <507 ng/g.

Question: And the Activity [23]?
Answer: The Activity was <2758 ng/g.

Question: And the Activity [24]?
Answer: Its Activity is 115 ng/g.

Question: What about the Activity [25] of the same compound?
Answer: The Activity was 197 ng/g.

Question: What about the Activity [26] of the same compound?
Answer: Its Activity is 1157 ng/g.
